High-throughput results (PubChem BioAssay)
RGS4 inh – human RGS4 inhibition; HEK293 M3R/RGS4 inducible, Fluo-4 calcium flux; hits give high values; triggered by carbachol at its EC20; P49798; B-score at 10 µM; 310,000 tested, 0.45% active;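 active = B-score, a plate-corrected calcium signal, over three deviations above library mean, with baseline fluorescence within five deviations of library mean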;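 note: RGS4 expression induced by doxycycline in cells with stable M3 receptor; B-score is computed from the integrated fluorescence ratio over baseline after carbachol; higher B-score means a larger calcium signal and so more RGS4 inhibition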
Target sequence (P49798 whole entry, looked up): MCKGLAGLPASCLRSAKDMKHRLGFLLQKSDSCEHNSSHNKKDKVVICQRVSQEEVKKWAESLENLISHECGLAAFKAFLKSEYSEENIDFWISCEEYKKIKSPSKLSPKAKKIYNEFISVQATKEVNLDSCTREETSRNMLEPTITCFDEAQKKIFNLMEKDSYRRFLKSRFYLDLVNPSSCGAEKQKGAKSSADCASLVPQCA
MrgX1 ag – activates human MrgX1 receptor signaling. AID 588627. Q96LB2. B-score at 10 µM. MrgX1-HEK293 cells, Fluo-4 calcium fluorescence, agonist mode; hits give high values. 310,000 tested, 0.44% active;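 active = calcium response B-score plate-corrected fluorescence ratio at least 3 library SD, with starting fluorescence B-score inside 5 SD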
Target sequence (Q96LB2 whole entry, looked up): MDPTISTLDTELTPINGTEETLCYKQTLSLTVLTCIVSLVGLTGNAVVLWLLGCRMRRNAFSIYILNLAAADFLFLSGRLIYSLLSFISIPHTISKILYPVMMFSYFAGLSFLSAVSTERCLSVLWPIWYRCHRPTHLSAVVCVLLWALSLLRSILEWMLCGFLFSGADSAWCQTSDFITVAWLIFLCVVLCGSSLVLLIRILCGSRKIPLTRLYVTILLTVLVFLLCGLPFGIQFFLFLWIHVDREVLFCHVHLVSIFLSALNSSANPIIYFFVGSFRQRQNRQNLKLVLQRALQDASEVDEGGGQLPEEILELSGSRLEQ
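Test system: Stable human MrgX1 HEK293 cell line | Schedule: Overnight plating before 1 h dye loading | Read-out basis: Baseline-normalised fluorescence change ratio, B-scored | Detection: Kinetic calcium dye fluorescence, Fluo-4 NW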
MrgX1 antag – human MrgX1 receptor antagonism, primary screen; Q96LB2; MRGX1-HEK293 calcium flux, Fluo-4, BAM8-22 antagonism; hits give low values; B-score at 10 µM; 310,000 tested, 1.3% active;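 active = calcium-response B-score plate-corrected more than 3 library SD below zero, starting fluorescence within 5 deviations, no agonist response on first addition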;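 note: peak minus trough fluorescence over baseline after final BAM8-22 challenge near maximal dose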
MrgX1 allo act – allosterically activates human MrgX1 receptor signaling; Q96LB2; MrgX1-HEK293, Fluo-4 calcium flux, FDSS; hits give high values; B-score at 10 µM; 310,000 tested, 0.63% active;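 active = plate-corrected calcium response at least 3 library SD above typical, normal starting fluorescence, not activating the receptor alone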;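 note: compound read alongside a low EC10 to EC30 dose of BAM8-22 agonist; peak minus trough fluorescence over baseline measured at the second addition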
RGS4 pot – potentiators or activators of RGS4; B-score at 10 µM; AID 463111; HEK293 M3R/inducible RGS4, carbachol calcium flux Fluo4; hits give low values; 310,000 tested, 0.92% active;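 active = B-score of the integrated calcium signal more than 4 SD below the library mean, with starting fluorescence not abnormally high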;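 note: negative B-score means reduced calcium response which marks RGS4 activation or potentiation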
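Assay system: HEK293 FlpIn-TREx cells, stable M3R, doxycycline-inducible RGS4 / Probe or stimulus: carbachol, ECmax concentration / Times: overnight RGS4 induction, 30 min dye load 37 °C, 20 min compound RT / Signal: kinetic calcium fluorescence imaging with Fluo4-AM dye, 2 µM / Measure: Agonist-evoked peak-minus-minimum fluorescence over baseline, integrated ratio, B score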
* = called active by the depositor. In the library only some 3.5% were active in any assay of this set; here they are far more common.

How did N#Cc1cccc(NC(=S)Nc2ccccc2)c1 do in these assays?
RGS4 inh: inactive; MrgX1 ag: inactive; MrgX1 antag: inactive; MrgX1 allo act: inactive; RGS4 pot: inactive

What do the screens show for `Cc1ccc(NS(=O)(=O)c2ccc(C(=O)NCC(c3ccco3)N(C)C)cc2)cc1` (configuration not stated)?
RGS4 inh: inactive; MrgX1 ag: inactive; MrgX1 antag: -4.87*; MrgX1 allo act: inactive; RGS4 pot: inactive

What do the screens show for `CN(C)c1ccc(-c2n(C)c3ccccc3[n+]2C)cc1`?
RGS4 inh: inactive; MrgX1 ag: inactive; MrgX1 antag: -8.75*; MrgX1 allo act: inactive; RGS4 pot: inactive

Results for CCC(C)Sc1cccc(-c2nc3ccc(C)cn3c2NCc2ccccc2)c1 (configuration not stated) ?
RGS4 inh: inactive; MrgX1 ag: inactive; MrgX1 antag: inactive; MrgX1 allo act: inactive; RGS4 pot: -7.62*

What do the screens show for `CCC1CCCCN1CCCNC(=O)c1cn(CC)c2ccc(S(=O)(=O)N3CCc4ccccc4C3)cc2c1=O` (configuration not stated)?
RGS4 inh: inactive; MrgX1 ag: inactive; MrgX1 antag: inactive; MrgX1 allo act: inactive; RGS4 pot: -9.02*

How did CCOC(=O)N1CCN(C(=O)c2cc3c(-c4cccc(OC)c4)nn(C)c3s2)CC1 do in these assays?
RGS4 inh: inactive; MrgX1 ag: inactive; MrgX1 antag: inactive; MrgX1 allo act: inactive; RGS4 pot: -7.12*

Results for COc1ccc(NC(=O)c2cc(-c3cc(Cl)ccc3O)n[nH]2)c(OC)c1 ?
RGS4 inh: inactive; MrgX1 ag: inactive; MrgX1 antag: inactive; MrgX1 allo act: inactive; RGS4 pot: inactive

What do the screens show for `Cc1ccc(S(=O)(=O)N2CCCOC2CNC(=O)C(=O)NCCc2c[nH]c3ccccc23)cc1` (configuration not stated)?
RGS4 inh: inactive; MrgX1 ag: inactive; MrgX1 antag: inactive; MrgX1 allo act: inactive; RGS4 pot: inactive

How did CCOC(=O)c1ccc(N2C(=O)C3CC=CCC3C2=O)cc1 (configuration not stated) do in these assays?
RGS4 inh: inactive; MrgX1 ag: inactive; MrgX1 antag: inactive; MrgX1 allo act: inactive; RGS4 pot: inactive

Results for Cc1nn(-c2ccccc2)c(C)c1/C=N/NC(=O)c1cccs1 ?
RGS4 inh: inactive; MrgX1 ag: inactive; MrgX1 antag: -7.06*; MrgX1 allo act: inactive; RGS4 pot: inactive

What do the screens show for `CCOc1cc(/C=C2\N=C(SC(C)C(N)=O)N(c3ccc(OC(F)F)cc3)C2=O)ccc1O` (configuration not stated)?
RGS4 inh: inactive; MrgX1 ag: inactive; MrgX1 antag: inactive; MrgX1 allo act: 11.4*; RGS4 pot: inactive

How did CCN(c1ccccc1)S(=O)(=O)c1ccc(Cl)c(C(=O)OCC(=O)c2[nH]c(C)c(C(C)=O)c2C)c1 do in these assays?
RGS4 inh: inactive; MrgX1 ag: inactive; MrgX1 antag: inactive; MrgX1 allo act: inactive; RGS4 pot: -7.16*

What do the screens show for `C#CCOCCOCCOCCNc1nc(N2CCN(C(=O)CCCCCCCCCCNC(=O)[C@H](CCCCN)n3cc(C)nn3)CC2)nc(N2CCN(C(=O)CCCCCCCCCCNC(=O)[C@@H]([C@H](C)CC)n3cc(CCCCCN)nn3)CC2)n1`?
MrgX1 ag: 120*; MrgX1 antag: inactive; MrgX1 allo act: inactive

Results for O=C(NCCO)c1ccc2nc(-c3ccco3)c(-c3ccco3)nc2c1 ?
RGS4 inh: inactive; MrgX1 ag: inactive; MrgX1 antag: inactive; MrgX1 allo act: inactive; RGS4 pot: inactive

Results for CN(C)CCCN(C(=O)c1ccc(C(=O)c2ccccc2)cc1)c1nc2cc3c(cc2s1)OCCO3 ?
RGS4 inh: inactive; MrgX1 ag: inactive; MrgX1 antag: inactive; MrgX1 allo act: inactive; RGS4 pot: -8.83*

How did Cc1cc(N2CCCC2)ccc1/C=C1\NC(=S)N(C)C1=O do in these assays?
RGS4 inh: inactive; MrgX1 ag: 44.3*; MrgX1 antag: inactive; MrgX1 allo act: inactive; RGS4 pot: inactive

What do the screens show for `CC(=O)NC(NC(=S)Nc1ccc(N=Nc2ccccc2C)cc1C)C(Cl)(Cl)Cl` (configuration not stated)?
RGS4 inh: inactive; MrgX1 ag: inactive; MrgX1 antag: -4.56*; MrgX1 allo act: inactive; RGS4 pot: inactive

How did CCOC(=O)N1CCN(C(=O)CN(Cc2ccc(Cl)cc2)S(=O)(=O)c2ccc(C)cc2)CC1 do in these assays?
RGS4 inh: inactive; MrgX1 ag: inactive; MrgX1 antag: inactive; MrgX1 allo act: inactive; RGS4 pot: inactive

What do the screens show for `Cc1ccc(C)c(N2CCN(C(=O)c3ccc(CS(=O)Cc4ccc(Cl)cc4)o3)CC2)c1` (configuration not stated)?
RGS4 inh: inactive; MrgX1 ag: inactive; MrgX1 antag: inactive; MrgX1 allo act: inactive; RGS4 pot: -8.47*

What do the screens show for `CC1CCCCN1C(=O)c1c([N+](=O)[O-])cnn1C` (configuration not stated)?
RGS4 inh: inactive; MrgX1 ag: inactive; MrgX1 antag: -9.18*; MrgX1 allo act: inactive; RGS4 pot: inactive

Results for COc1cc(CNC(C)c2ccccc2)cc(Br)c1OCc1ccc(F)cc1 (configuration not stated) ?
RGS4 inh: inactive; MrgX1 ag: inactive; MrgX1 antag: inactive; MrgX1 allo act: inactive; RGS4 pot: -8.48*

How did Cn1cc([N+](=O)[O-])c(C(=O)NC2CCCC2)n1 do in these assays?
RGS4 inh: inactive; RGS4 pot: inactive

How did Cn1c(=O)c(=O)n(C)c2cc(N3CCOCC3)c(NS(=O)(=O)c3ccc([N+](=O)[O-])cc3)cc21 do in these assays?
RGS4 inh: inactive; MrgX1 ag: inactive; MrgX1 antag: inactive; MrgX1 allo act: 13.8*; RGS4 pot: inactive

How did COc1ccc(/C=C2\SC(=S)N(CCC(=O)Nc3ccccc3C(=O)O)C2=O)cc1 do in these assays?
RGS4 inh: inactive; MrgX1 ag: inactive; MrgX1 antag: inactive; MrgX1 allo act: inactive; RGS4 pot: inactive

Results for Cc1ccc(CNC(=O)C2CCCN(S(=O)(=O)c3ccc(-n4cnnn4)cc3)C2)cc1 (configuration not stated) ?
RGS4 inh: inactive; MrgX1 ag: inactive; MrgX1 antag: inactive; MrgX1 allo act: inactive; RGS4 pot: inactive

How did CCN(CC)CCCNC(=O)C1CCN(C(=O)c2cc3sccc3n2Cc2ccc(F)cc2)CC1 do in these assays?
RGS4 inh: inactive; MrgX1 ag: inactive; MrgX1 antag: -5.96*; MrgX1 allo act: inactive; RGS4 pot: inactive

Results for COc1ccc(-c2noc3c2-c2nc(-c4ccc(Br)cc4)sc2CC3)cc1 ?
RGS4 inh: inactive; MrgX1 ag: inactive; MrgX1 antag: inactive; MrgX1 allo act: inactive; RGS4 pot: inactive

What do the screens show for `Cc1ccccc1OCC(=O)N1CCc2ccccc2C1`?
RGS4 inh: inactive; MrgX1 ag: inactive; MrgX1 antag: inactive; MrgX1 allo act: inactive; RGS4 pot: inactive

What do the screens show for `COc1ccccc1C(=O)NCCC(=O)NCCc1ccccc1`?
RGS4 inh: inactive; MrgX1 ag: inactive; MrgX1 antag: inactive; MrgX1 allo act: inactive; RGS4 pot: inactive
